Measured values as given in ChEMBL document CHEMBL1165943, “Design and synthesis of new anticancer pyrimidines with multiple-kinase inhibitory effect” (Bioorg Med Chem, 2010).

Experiments:
Format in all cases: functional
SNB-75 = test: Cytotoxicity against human SNB75 cells assessed as cell growth at 10 uM; settings: Homo sapiens, SNB-75; read-out: Activity
Outline: (§1)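 Single-dose screen at 10 μM across the 60-cell-line panel. Cells grown in RPMI 1640 with 5% FBS and 2 mM L-glutamine, seeded at 5,000–40,000 cells/well according to doubling time, and treated 24 h later. Exposure lasted 48 h at 37 °C, 5% CO₂. Adherent cells were fixed with cold TCA, suspension cells were fixed settled, and both were stained with SRB and read at 515 nm. Growth % was recorded, with inhibition % = 100 − growth %.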

NCI-H226 = test: Cytotoxicity against human NCI-H226 cells assessed as cell growth at 10 uM; settings: Homo sapiens, NCI-H226; read-out: Activity; outline: as §1
IGROV-1 = test: Cytotoxicity against human IGROV1 cells assessed as cell growth at 10 uM; settings: Homo sapiens, IGROV-1; read-out: Activity; outline: as §1
COLO 205 = test: Cytotoxicity against human COLO205 cells assessed as cell growth at 10 uM; settings: Homo sapiens, COLO 205; read-out: Activity
Outline: (§2)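 Single-concentration screen at 10 μM across the 60-cell-line panel (nine tissue types); growth percentage recorded per cell line, with inhibition taken as 100 minus growth percentage.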

T47D = test: Cytotoxicity against human T47D cells assessed as cell growth at 10 uM; settings: Homo sapiens, T47D; read-out: Activity; outline: as §1
UO-31 = test: Cytotoxicity against human UO31 cells assessed as cell growth at 10 uM; settings: Homo sapiens, UO-31; read-out: Activity; outline: as §1
TK-10 = test: Cytotoxicity against human TK10 cells assessed as cell growth at 10 uM; settings: Homo sapiens, TK-10; read-out: Activity; outline: as §1
HCT-116 = test: Cytotoxicity against human HCT116 cells assessed as cell growth at 10 uM; settings: Homo sapiens, HCT-116; read-out: Activity; outline: as §2
[1] = Growth inhibition of human NCI60 cells at 10 uM after 48 hrs by sulforhodamine B assay relative to control; settings: Homo sapiens, NCI60, 48 h; read-out: GI
Outline: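 Single 10 µM dose across the 60-line panel for 48 h, with the same culture, TCA fixation and SRB 515 nm read-out. Inhibition % = 100 − growth %, given as the mean over the 60 cell lines.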

SR = test: Cytotoxicity against human SR cells assessed as cell growth at 10 uM; settings: Homo sapiens, SR; read-out: Activity; outline: as §1
M14 = test: Cytotoxicity against human M14 cells assessed as cell growth at 10 uM; settings: Homo sapiens, M14; read-out: Activity; outline: as §1
HOP-62 = test: Cytotoxicity against human HOP62 cells assessed as cell growth at 10 uM; settings: Homo sapiens, HOP-62; read-out: Activity; outline: as §2
OVCAR-5 = test: Cytotoxicity against human OVCAR5 cells assessed as cell growth at 10 uM; settings: Homo sapiens, OVCAR-5; read-out: Activity; outline: as §1
DU-145 = test: Cytotoxicity against human DU145 cells assessed as cell growth at 10 uM; settings: Homo sapiens, DU-145; read-out: Activity; outline: as §2
786-0 = test: Cytotoxicity against human 786-0 cells assessed as cell growth at 10 uM; settings: Homo sapiens, 786-0; read-out: Activity; outline: as §2
SK-MEL-2 = test: Cytotoxicity against human SK-MEL-2 cells assessed as cell growth at 10 uM; settings: Homo sapiens, SK-MEL-2; read-out: Activity; outline: as §1
U-251 = test: Cytotoxicity against human U251 cells assessed as cell growth at 10 uM; settings: Homo sapiens, U-251; read-out: Activity; outline: as §1
PC-3 = test: Cytotoxicity against human PC3 cells assessed as cell growth at 10 uM; settings: Homo sapiens, PC-3; read-out: Activity; outline: as §1
SF-295 = test: Cytotoxicity against human SF295 cells assessed as cell growth at 10 uM; settings: Homo sapiens, SF-295; read-out: Activity; outline: as §1
HL-60(TB) = test: Cytotoxicity against human HL-60(TB) cells assessed as cell growth at 10 uM; settings: Homo sapiens, HL-60; read-out: Activity
Outline: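 Single-concentration 10 µM screen of HL-60(TB) within the 60-line panel, grown in RPMI 1640 with 5% FBS. The drug from DMSO stock is incubated 48 h at 37 °C, settled cells are TCA-fixed and SRB-stained, and absorbance is read at 515 nm. Percent growth is reported, and inhibition % is taken as 100 minus growth %.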

OVCAR-3 = test: Cytotoxicity against human OVCAR-3 cells assessed as cell growth at 10 uM; settings: Homo sapiens, OVCAR-3; read-out: Activity; outline: as §1
EKVX = test: Cytotoxicity against human EKVX cells assessed as cell growth at 10 uM; settings: Homo sapiens, EKVX; read-out: Activity; outline: as §2
A498 = test: Cytotoxicity against human A498 cells assessed as cell growth at 10 uM; settings: Homo sapiens, A498; read-out: Activity; outline: as §2
HT-29 = test: Cytotoxicity against human HT-29 cells assessed as cell growth at 10 uM; settings: Homo sapiens, HT-29; read-out: Activity; outline: as §2
NCI/ADR-RES = test: Cytotoxicity against human NCI/ADR-RES cells assessed as cell growth at 10 uM; settings: Homo sapiens, NCI/ADR-RES; read-out: Activity; outline: as §1
CAKI-1 = test: Cytotoxicity against human Caki1 cells assessed as cell growth at 10 uM; settings: Homo sapiens, CAKI-1; read-out: Activity; outline: as §2
MDA-MB-468 = test: Cytotoxicity against human MDA-MB-468 cells assessed as cell growth at 10 uM; settings: Homo sapiens, MDA-MB-468; read-out: Activity; outline: as §1
NCI-H23 = test: Cytotoxicity against human NCI-H23 cells assessed as cell growth at 10 uM; settings: Homo sapiens, NCI-H23; read-out: Activity; outline: as §1
NCI-H522 = test: Cytotoxicity against human NCI-H522 cells assessed as cell growth at 10 uM; settings: Homo sapiens, NCI-H522; read-out: Activity; outline: as §1
SK-OV-3 = test: Cytotoxicity against human SKOV3 cells assessed as cell growth at 10 uM; settings: Homo sapiens, SK-OV-3; read-out: Activity; outline: as §1
ACHN = test: Cytotoxicity against human ACHN cells assessed as cell growth at 10 uM; settings: Homo sapiens, ACHN; read-out: Activity; outline: as §2
SK-MEL-5 = test: Cytotoxicity against human SK-MEL-5 cells assessed as cell growth at 10 uM; settings: Homo sapiens, SK-MEL-5; read-out: Activity; outline: as §1
K562 = test: Cytotoxicity against human K562 cells assessed as cell growth at 10 uM; settings: Homo sapiens, K562; read-out: Activity; outline: as §1
SF-539 = test: Cytotoxicity against human SF539 cells assessed as cell growth at 10 uM; settings: Homo sapiens, SF-539; read-out: Activity; outline: as §1
NCI-H460 = test: Cytotoxicity against human NCI-H460 cells assessed as cell growth at 10 uM; settings: Homo sapiens, NCI-H460; read-out: Activity; outline: as §1
UACC-257 = test: Cytotoxicity against human UACC257 cells assessed as cell growth at 10 uM; settings: Homo sapiens, UACC-257; read-out: Activity; outline: as §1
SW-620 = test: Cytotoxicity against human SW620 cells assessed as cell growth at 10 uM; settings: Homo sapiens, SW-620; read-out: Activity; outline: as §1

Row | SMILES | growth at 10 µM (SNB-75) [%] | growth at 10 µM (NCI-H226) [%] | growth at 10 µM (IGROV-1) [%] | growth at 10 µM (COLO 205) [%] | growth at 10 µM (T47D) [%] | growth at 10 µM (UO-31) [%] | growth at 10 µM (TK-10) [%] | growth at 10 µM (HCT-116) [%] | inhibition of growth at 10 µM [1] [%] | growth at 10 µM (SR) [%] | growth at 10 µM (M14) [%] | growth at 10 µM (HOP-62) [%] | growth at 10 µM (OVCAR-5) [%] | growth at 10 µM (DU-145) [%] | growth at 10 µM (786-0) [%] | growth at 10 µM (SK-MEL-2) [%] | growth at 10 µM (U-251) [%] | growth at 10 µM (PC-3) [%] | growth at 10 µM (SF-295) [%] | growth at 10 µM (HL-60(TB)) [%] | also measured
1 | CC(=O)Nc1cccc(-c2ccc(-c3ccnc(NC(=O)Nc4cc(C(F)(F)F)cc(C(F)(F)F)c4)n3)cn2)c1.Cl | 87.2 | 59.8 | 76 | 53.5 | -11.3 | 54.7 | 76 | 50.5 | 50.9 | 68 | 46.5 | -3.2 | 93.5 | 89.2 | 69.8 | 62.1 | -25.4 | 56.2 | 49 | 60.1 | growth at 10 µM (OVCAR-3): 67.8%; growth at 10 µM (EKVX): 69.2%; growth at 10 µM (A498): 59%; growth at 10 µM (HT-29): 9.2%; growth at 10 µM (NCI/ADR-RES): 45.5%; growth at 10 µM (CAKI-1): 50.9%; growth at 10 µM (MDA-MB-468): -30.3%; growth at 10 µM (NCI-H23): -6.37%; growth at 10 µM (NCI-H522): 8.5%; growth at 10 µM (SK-OV-3): 83.1%; growth at 10 µM (ACHN): 60.5%; growth at 10 µM (SK-MEL-5): -25.5%; growth at 10 µM (K562): 34.8%; growth at 10 µM (SF-539): 75.6%; growth at 10 µM (NCI-H460): 34.5%; growth at 10 µM (UACC-257): 50.5%; growth at 10 µM (SW-620): 85.2%
2 | Cc1cc(-c2cccnc2)nc(NC(=O)c2cccc(C(F)(F)F)c2)n1 | 93.5 | 97.5 | 103 | 119 | 95.5 | 86.7 | 102 | 105 | 0.62 | 106 | 109 | 106 | 95.7 | 101 | 95.2 | 93.5 | 97 | 99.2 | 101 | 97 | growth at 10 µM (OVCAR-3): 116%; growth at 10 µM (EKVX): 101%; growth at 10 µM (A498): 93.9%; growth at 10 µM (HT-29): 98.9%; growth at 10 µM (NCI/ADR-RES): 91.2%; growth at 10 µM (CAKI-1): 83.6%; growth at 10 µM (MDA-MB-468): 96.7%; growth at 10 µM (NCI-H23): 101%; growth at 10 µM (NCI-H522): 91.9%; growth at 10 µM (SK-OV-3): 101%; growth at 10 µM (ACHN): 105%; growth at 10 µM (SK-MEL-5): 99%; growth at 10 µM (K562): 89%; growth at 10 µM (SF-539): 99.3%; growth at 10 µM (NCI-H460): 103%; growth at 10 µM (UACC-257): 99.6%; growth at 10 µM (SW-620): 105%
3 | FC(F)(F)c1cc(Nc2nccc(-c3ccc(Nc4ccccc4)nc3)n2)cc(C(F)(F)F)c1 | 86.5 | 98 | 102 | 104 | 84.5 | 79.5 | 119 | 108 | 0.2 | 90 | 111 | 94 | 97.3 | 111 | 105 | 92.1 | 104 | 95.2 | 112 | 105 | growth at 10 µM (OVCAR-3): 119%; growth at 10 µM (EKVX): 108%; growth at 10 µM (A498): 104%; growth at 10 µM (HT-29): 99.8%; growth at 10 µM (NCI/ADR-RES): 102%; growth at 10 µM (CAKI-1): 98%; growth at 10 µM (MDA-MB-468): 89.6%; growth at 10 µM (NCI-H23): 98.2%; growth at 10 µM (NCI-H522): 96.5%; growth at 10 µM (SK-OV-3): 89.9%; growth at 10 µM (ACHN): 91.3%; growth at 10 µM (SK-MEL-5): 99.1%; growth at 10 µM (K562): 92.9%; growth at 10 µM (SF-539): 94.9%; growth at 10 µM (NCI-H460): 109%; growth at 10 µM (UACC-257): 99.5%; growth at 10 µM (SW-620): 101%
